The text below walks through data of ChEMBL document CHEMBL1127071, “Structure-activity relationships of C-terminal endothelin hexapeptide antagonists” (J Med Chem, 1993).

The species named for one experiment is Rattus norvegicus. Put plainly: Inhibition of ET-1 stimulated inositol phosphate accumulation in rat fibroblast. The format is functional, organism-based. The method in brief: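 Rat skin fibroblasts prelabelled with [3H]inositol; ET-1-stimulated accumulation of total [3H]inositol phosphates in presence of Li+, measured by anion-exchange chromatography.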

Another experiment addresses T1, Endothelin receptor (Rattus norvegicus, UniProt P26684+P21451).
T1 sequence (P26684 whole entry): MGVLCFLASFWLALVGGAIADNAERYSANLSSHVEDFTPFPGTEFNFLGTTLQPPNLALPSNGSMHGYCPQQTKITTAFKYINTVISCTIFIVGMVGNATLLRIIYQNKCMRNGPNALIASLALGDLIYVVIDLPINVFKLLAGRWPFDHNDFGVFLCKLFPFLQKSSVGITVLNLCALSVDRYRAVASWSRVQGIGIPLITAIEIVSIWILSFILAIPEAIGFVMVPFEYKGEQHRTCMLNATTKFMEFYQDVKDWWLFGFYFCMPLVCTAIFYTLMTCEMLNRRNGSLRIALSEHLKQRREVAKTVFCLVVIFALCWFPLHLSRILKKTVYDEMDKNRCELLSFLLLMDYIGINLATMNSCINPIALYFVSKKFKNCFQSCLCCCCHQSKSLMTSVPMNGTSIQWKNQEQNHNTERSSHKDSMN
T1 sequence (P21451 whole entry): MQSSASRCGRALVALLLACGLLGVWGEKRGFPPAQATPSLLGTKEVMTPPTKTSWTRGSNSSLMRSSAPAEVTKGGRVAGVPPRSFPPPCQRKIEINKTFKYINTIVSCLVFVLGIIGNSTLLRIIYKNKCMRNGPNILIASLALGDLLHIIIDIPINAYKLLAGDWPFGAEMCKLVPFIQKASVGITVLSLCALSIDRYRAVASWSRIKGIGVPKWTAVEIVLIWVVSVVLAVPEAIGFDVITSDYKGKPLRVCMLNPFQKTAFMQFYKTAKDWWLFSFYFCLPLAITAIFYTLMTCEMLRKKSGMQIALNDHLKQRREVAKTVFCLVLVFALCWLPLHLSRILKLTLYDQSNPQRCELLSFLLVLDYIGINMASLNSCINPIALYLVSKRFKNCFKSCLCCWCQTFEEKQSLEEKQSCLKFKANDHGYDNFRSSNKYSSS
Put plainly: Binding affinity against Endothelin receptor from rat heart ventricle. The format is protein assay.

One may read the IC50 as the concentration that inhibits the measured activity by half. Low readings indicate greater potency, high ones weaker potency. As to `CC[C@@H](C)[C@@H](NC(=O)[C@@H](NC(=O)[C@H](CC(=O)O)NC(=O)[C@H](CC(C)C)NC(=O)[C@H](Cc1c[nH]cn1)NC(C)=O)[C@@H](C)CC)C(=O)N[C@@H](Cc1c[nH]c2ccccc12)C(=O)O`, the half-inhibitory concentration (IC50) in the experiment filed under Rattus norvegicus was over 100 µM; at Endothelin receptor, 16.9 µM.

With `CC[C@H](C)[C@H](NC(=O)[C@H](CC(=O)O)NC(=O)[C@H](CC(C)C)NC(=O)[C@H](Cc1c[nH]cn1)NC(C)=O)C(=O)N[C@H](C(=O)N[C@@H](Cc1c[nH]c2ccccc12)C(=O)O)[C@@H](C)CC`, the IC50 in the experiment listed under Rattus norvegicus came to 50 µM; on Endothelin receptor it was 58 µM.
